Measured values reported in ChEMBL document CHEMBL4706666, “Targeting Cysteine Located Outside the Active Site: An Effective Strategy for Covalent ALKi Design” (J Med Chem, 2021).
pIC50: −log10 of the molar value. Values belong to the molecule of their own block, whether it stands above or below them. Active and inactive are the calls of the source. The calls are words filed in the database; no cut-off is given here.

What was measured:
[1] = target: T1, ALK tyrosine kinase receptor (Homo sapiens, UniProt Q9UM73); assay: Inhibition of N-terminal GST tagged human ALK cytoplasmic domain (1058 to 1620 residues) expressed in Sf21 cells by mobility shift assay
Procedure, shortened: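 Wild-type ALK, kinase substrate and ATP at Km were combined with compound in kinase buffer and incubated 10 min at room temperature. Read-out was by mobility shift, and IC50 was derived by curve fitting.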
Target sequence in this assay (Q9UM73 whole entry, the tested form may be a part): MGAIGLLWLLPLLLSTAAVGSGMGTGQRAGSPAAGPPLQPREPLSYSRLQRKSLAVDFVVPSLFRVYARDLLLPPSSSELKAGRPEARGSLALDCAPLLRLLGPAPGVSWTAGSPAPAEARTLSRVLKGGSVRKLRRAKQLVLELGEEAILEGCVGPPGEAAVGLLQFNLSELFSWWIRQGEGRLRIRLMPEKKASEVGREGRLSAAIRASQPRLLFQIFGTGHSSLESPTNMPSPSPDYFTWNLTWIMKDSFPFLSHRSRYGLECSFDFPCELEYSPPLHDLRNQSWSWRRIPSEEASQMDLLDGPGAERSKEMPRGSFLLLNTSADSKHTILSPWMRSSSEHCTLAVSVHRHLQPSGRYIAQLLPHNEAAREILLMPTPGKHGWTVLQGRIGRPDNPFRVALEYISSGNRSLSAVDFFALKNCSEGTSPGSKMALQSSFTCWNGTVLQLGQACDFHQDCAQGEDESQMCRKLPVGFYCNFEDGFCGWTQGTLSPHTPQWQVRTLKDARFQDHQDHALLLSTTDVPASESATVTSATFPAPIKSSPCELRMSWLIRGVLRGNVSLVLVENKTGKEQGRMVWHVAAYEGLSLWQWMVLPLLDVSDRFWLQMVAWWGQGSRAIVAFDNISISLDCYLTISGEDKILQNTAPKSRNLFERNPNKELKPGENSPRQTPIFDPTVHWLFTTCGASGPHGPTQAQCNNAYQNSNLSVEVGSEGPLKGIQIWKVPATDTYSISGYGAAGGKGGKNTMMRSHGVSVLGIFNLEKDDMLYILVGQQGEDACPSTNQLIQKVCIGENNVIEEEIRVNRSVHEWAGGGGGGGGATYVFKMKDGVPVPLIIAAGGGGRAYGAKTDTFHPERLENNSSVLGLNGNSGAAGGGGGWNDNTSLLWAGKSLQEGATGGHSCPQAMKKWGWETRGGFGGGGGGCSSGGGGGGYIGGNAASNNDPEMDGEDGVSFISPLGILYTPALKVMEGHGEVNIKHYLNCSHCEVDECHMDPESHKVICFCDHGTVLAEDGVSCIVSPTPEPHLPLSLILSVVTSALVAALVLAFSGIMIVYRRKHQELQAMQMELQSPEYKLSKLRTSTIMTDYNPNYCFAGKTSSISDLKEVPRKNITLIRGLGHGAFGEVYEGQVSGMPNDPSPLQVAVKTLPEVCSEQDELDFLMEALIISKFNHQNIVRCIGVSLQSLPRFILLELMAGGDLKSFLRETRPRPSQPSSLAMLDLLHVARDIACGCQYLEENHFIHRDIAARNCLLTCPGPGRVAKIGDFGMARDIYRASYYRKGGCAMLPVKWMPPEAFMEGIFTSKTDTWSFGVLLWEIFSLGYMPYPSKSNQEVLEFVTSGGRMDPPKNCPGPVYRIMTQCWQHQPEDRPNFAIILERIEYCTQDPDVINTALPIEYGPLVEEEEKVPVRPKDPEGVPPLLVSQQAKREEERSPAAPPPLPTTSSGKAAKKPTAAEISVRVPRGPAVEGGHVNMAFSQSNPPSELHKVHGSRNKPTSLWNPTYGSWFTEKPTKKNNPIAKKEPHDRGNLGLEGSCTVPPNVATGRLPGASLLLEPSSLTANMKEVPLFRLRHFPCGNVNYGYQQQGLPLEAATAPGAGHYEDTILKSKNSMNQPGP

[2] = system: NCI-H3122; assay: Antitumor activity against human NCI-H3122 cells xenografted in Balb/c nude mouse assessed as tumor growth inhibition at 20 mg/kg/day, po and measured 15 days post treatment by vernier caliper method relative to control; format: functional; settings: 360 h, time 15 day, read-out: TGI
Procedure, shortened: (§1)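 Female BALB/c nude mice, 6−7 weeks old and 18−22 g, were implanted sc with 5 × 10⁶ exponential-phase H3122 cells in 0.1 mL serum- and antibiotic-free medium. At 150−200 mm³ they were randomized (6 per group) and dosed orally once daily at 10, 20 or 50 mg/kg in 10% NMP/90% PEG300, with a vehicle group. Body weight and caliper tumor volume (a × b²/2) were recorded every 3 days. TGI versus vehicle was determined after 15 days.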

[3] = Toxicity in Balb/c mouse xenografted with human NCI-H3122 cells assessed as change in body weight at 10 to 50 mg/kg/day, po and measured every 3 days for 15 days; format: organism-based; settings: in vivo, 360 h, dose 10-50 mg/kg/day, time 15 day; procedure, shortened: as §1
[4] = target: T1, ALK tyrosine kinase receptor; assay: Inhibition of N-terminal GST tagged human ALK cytoplasmic domain (1058 to 1620 residues) expressed in Sf21 cells at 200 nM incubated for 10 mins by mobility shift assay
Target sequence in this assay (Q9UM73 19-1620 limits assumed): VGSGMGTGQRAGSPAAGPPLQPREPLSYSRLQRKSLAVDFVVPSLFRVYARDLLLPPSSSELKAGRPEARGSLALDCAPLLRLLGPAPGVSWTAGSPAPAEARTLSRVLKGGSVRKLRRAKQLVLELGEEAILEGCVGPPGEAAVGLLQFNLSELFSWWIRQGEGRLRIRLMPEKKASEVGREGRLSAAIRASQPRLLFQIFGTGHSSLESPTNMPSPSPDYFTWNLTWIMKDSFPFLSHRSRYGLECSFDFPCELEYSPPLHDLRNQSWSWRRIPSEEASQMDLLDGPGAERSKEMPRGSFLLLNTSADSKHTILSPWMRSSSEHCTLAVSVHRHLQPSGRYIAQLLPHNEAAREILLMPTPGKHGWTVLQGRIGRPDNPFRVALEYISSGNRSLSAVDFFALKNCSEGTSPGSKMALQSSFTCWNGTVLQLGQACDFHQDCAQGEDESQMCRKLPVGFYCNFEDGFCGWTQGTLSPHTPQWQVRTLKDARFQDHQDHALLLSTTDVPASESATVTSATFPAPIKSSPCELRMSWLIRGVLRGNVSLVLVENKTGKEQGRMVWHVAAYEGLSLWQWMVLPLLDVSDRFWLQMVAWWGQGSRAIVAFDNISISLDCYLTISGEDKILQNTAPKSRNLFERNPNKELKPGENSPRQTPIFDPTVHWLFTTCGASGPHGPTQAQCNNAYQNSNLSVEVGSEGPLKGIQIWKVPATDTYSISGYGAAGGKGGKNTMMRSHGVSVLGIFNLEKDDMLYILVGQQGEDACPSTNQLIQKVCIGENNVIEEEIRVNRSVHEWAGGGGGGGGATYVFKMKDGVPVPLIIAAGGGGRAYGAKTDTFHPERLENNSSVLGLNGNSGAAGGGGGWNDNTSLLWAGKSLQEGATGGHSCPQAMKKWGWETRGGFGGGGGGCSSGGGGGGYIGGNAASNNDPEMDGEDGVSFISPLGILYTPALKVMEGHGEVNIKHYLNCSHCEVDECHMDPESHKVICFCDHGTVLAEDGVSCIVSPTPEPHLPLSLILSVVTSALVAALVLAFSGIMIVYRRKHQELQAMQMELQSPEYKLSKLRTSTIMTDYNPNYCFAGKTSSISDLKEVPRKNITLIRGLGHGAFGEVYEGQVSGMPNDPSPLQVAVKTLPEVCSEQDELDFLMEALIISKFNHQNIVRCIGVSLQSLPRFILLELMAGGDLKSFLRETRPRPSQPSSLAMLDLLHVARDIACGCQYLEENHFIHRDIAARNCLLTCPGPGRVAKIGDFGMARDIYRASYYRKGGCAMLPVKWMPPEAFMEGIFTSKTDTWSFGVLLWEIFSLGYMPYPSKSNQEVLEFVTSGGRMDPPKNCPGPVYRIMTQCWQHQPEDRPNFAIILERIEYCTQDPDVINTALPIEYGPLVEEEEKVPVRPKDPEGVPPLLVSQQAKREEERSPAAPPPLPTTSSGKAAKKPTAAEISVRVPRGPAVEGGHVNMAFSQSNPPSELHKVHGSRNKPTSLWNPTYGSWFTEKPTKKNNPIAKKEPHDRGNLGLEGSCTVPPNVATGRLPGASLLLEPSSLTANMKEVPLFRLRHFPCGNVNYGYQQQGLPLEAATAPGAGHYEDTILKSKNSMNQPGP

[5] = Cmax in Sprague-Dawley rat at […] measured upto 24 hrs by LC-MS/MS analysis; format: ADME, organism-based; design: route intravenous, dose 1 mg/kg, time <=24; settings: in vivo
[6] = target: T1, ALK tyrosine kinase receptor; assay: Covalent inhibition of N-terminal GST tagged human ALK cytoplasmic domain (1058 to 1620 residues) expressed in Sf21 cells in presence of high ATP levels
Target sequence in this assay (Q9UM73 whole entry, the tested form may be a part): as the sequence (Q9UM73 whole entry, the tested form may be a part) above

[7] = AUC (0 to infinity) in Sprague-Dawley rat at 10 mg/kg, po measured upto 24 hrs by LC-MS/MS analysis; format: ADME, organism-based; design: route oral, dose 10 mg/kg, time <=24; settings: in vivo
Procedure, shortened: (§2)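 Male SD rats (200−220 g, n = 3 per group) received 1 mg/kg iv in 5% DMA/10% Solutol HS 15/85% saline, or 10 mg/kg orally in 0.5% CMC-Na. Jugular-vein blood was drawn to 24 h, and plasma was kept at −80 °C. Plasma levels were quantified by LC−MS/MS (LLOQ 1 ng/mL), and parameters were derived by noncompartmental analysis.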

[8] = target: T1, ALK tyrosine kinase receptor; assay: Inhibition of ALK phosphorylation in human NCI-H3122 cells at 10 to 500 nM incubated for 24 hrs by western blot analysis; format: cell-based; settings: dose 10-500 nM
Procedure, shortened: (§3)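 H3122 cells were exposed for 24 h at 37 °C to 0, 10, 50, 200 or 500 nM, then lysed in RIPA buffer with protease/phosphatase inhibitors and 1 mM PMSF. Protein was BCA-normalized and run on SDS−PAGE to PVDF. Primary antibodies were applied overnight at 4 °C in 5% BSA/TBST, then HRP secondary (1/5000, 1 h). Detection was by chemiluminescence.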
Target sequence in this assay (Q9UM73 19-1620 limits assumed): as the sequence (Q9UM73 19-1620 limits assumed) above

[9] = system: NCI-H3122; assay: Antitumor activity against human NCI-H3122 cells xenografted in Balb/c nude mouse assessed as tumor growth inhibition at 10 mg/kg/day, po and measured 15 days post treatment by vernier caliper method relative to control; format: functional; settings: 360 h, time 15 day, read-out: TGI; procedure, shortened: as §1
[10] = target: Fibroblast growth factor receptor 2 (Homo sapiens, UniProt P21802); assay: Inhibition of FGFR2 (unknown origin)
[11] = Half life in Sprague-Dawley rat at 10 mg/kg, po measured upto 24 hrs by LC-MS/MS analysis; format: ADME, organism-based; settings: in vivo; procedure, shortened: as §2
[12] = system: NCI-H3122; assay: Antitumor activity against human NCI-H3122 cells xenografted in Balb/c nude mouse assessed as tumor growth inhibition administered orally and measured every 3 days for 15 days by vernier caliper method; format: functional, cell-based; settings: time 15.0 day; procedure, shortened: as §1
[13] = target: T2, Receptor-type tyrosine-protein kinase FLT3 (Homo sapiens, UniProt P36888); assay: Inhibition of FLT3 (unknown origin)
T2 sequence (P36888 whole entry): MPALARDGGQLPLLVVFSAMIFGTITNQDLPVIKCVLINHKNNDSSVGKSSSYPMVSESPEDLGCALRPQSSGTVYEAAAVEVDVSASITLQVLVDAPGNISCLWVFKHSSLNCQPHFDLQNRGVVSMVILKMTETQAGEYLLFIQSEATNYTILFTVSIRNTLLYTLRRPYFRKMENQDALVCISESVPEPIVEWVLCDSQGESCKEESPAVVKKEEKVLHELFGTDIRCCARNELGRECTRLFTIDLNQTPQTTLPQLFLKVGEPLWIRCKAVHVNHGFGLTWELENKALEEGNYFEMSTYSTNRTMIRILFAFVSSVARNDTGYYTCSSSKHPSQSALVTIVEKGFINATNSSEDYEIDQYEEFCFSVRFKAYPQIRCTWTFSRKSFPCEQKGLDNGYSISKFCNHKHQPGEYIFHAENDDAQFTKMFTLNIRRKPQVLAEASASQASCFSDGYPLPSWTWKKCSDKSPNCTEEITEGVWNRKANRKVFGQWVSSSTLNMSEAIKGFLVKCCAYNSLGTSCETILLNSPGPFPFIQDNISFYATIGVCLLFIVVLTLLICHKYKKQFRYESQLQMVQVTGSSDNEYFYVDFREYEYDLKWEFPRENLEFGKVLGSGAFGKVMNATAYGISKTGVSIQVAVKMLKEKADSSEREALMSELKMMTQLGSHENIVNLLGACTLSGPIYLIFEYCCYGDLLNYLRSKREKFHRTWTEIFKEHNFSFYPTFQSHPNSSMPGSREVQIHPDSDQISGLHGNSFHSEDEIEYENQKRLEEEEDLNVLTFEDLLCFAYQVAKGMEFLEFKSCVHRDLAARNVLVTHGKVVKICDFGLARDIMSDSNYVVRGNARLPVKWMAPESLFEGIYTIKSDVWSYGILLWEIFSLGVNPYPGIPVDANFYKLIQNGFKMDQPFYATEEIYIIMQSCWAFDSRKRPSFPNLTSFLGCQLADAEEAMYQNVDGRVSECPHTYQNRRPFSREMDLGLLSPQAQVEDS

[14] = Tmax in Sprague-Dawley rat at […] measured upto 24 hrs by LC-MS/MS analysis; format: ADME, organism-based; settings: in vivo
[15] = system: ALK tyrosine kinase receptor (Homo sapiens), Q9UM73 [L1196M]; settings: Sf21, dose 200.0 nM, time 10.0 min
[16] = system: NCI-H3122; assay: Antitumor activity against human NCI-H3122 cells xenografted in Balb/c nude mouse assessed as tumor growth inhibition at 50 mg/kg/day, po and measured 15 days post treatment by vernier caliper method relative to control; format: functional; settings: 360 h, time 15 day, read-out: TGI; procedure, shortened: as §1
[17] = target: T1, ALK tyrosine kinase receptor; assay: Inhibition of ALK in human NCI-H3122 cells assessed as decrease in phosphorylation of AKT at 10 to 500 nM incubated for 24 hrs by western blot analysis; format: cell-based; settings: dose 10-500 nM; procedure, shortened: as §3
Target sequence in this assay (Q9UM73 19-1620 limits assumed): as the sequence (Q9UM73 19-1620 limits assumed) above

[18] = target: T1, ALK tyrosine kinase receptor; assay: Inhibition of ALK in human NCI-H3122 cells assessed as decrease in STAT3 expression levels at 10 to 500 nM incubated for 24 hrs by western blot analysis; format: cell-based; settings: dose 10-500 nM; procedure, shortened: as §3
Target sequence in this assay (Q9UM73 19-1620 limits assumed): as the sequence (Q9UM73 19-1620 limits assumed) above

[19] = Oral bioavailability in Sprague-Dawley rat at 10 mg/kg measured upto 24 hrs by LC-MS/MS analysis; format: ADME, organism-based; settings: in vivo; procedure, shortened: as §2
[20] = target: T1, ALK tyrosine kinase receptor; assay: Inhibition of N-terminal GST tagged human ALK cytoplasmic domain (1058 to 1620 residues) expressed in Sf21 cells at 20 nM incubated for 10 mins by mobility shift assay
Target sequence in this assay (Q9UM73 19-1620 limits assumed): as the sequence (Q9UM73 19-1620 limits assumed) above

[21] = Binding affinity to L-cysteine assessed as molecular mass incubated for 8 hrs by LC-MS analysis
Procedure, shortened: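 L-cysteine incubated in water with a 5-fold molar excess of compound (or DMSO) for 8 h at 4 °C; reaction mixtures analysed by LC–MS on an ion trap mass spectrometer to detect adduct mass.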

[22] = target: T1, ALK tyrosine kinase receptor; assay: Inhibition of ALK in human NCI-H3122 cells assessed as downregulation of STAT3 phosphorylation levels at 10 to 500 nM incubated for 24 hrs by western blot analysis; format: cell-based; settings: dose 10-500 nM; procedure, shortened: as §3
Target sequence in this assay (Q9UM73 19-1620 limits assumed): as the sequence (Q9UM73 19-1620 limits assumed) above

[23] = system: NCI-H3122; assay: Antiproliferative activity against human NCI-H3122 cells assessed as reduction in cell viability incubated for 72 hrs by MTT assay; settings: NCI-H3122, 72 h
[24] = system: L02; assay: Antiproliferative activity against human L02 cells assessed as reduction in cell viability at 5 uM incubated for 72 hrs by MTT assay relative to Ceritinib; format: cell-based; settings: l02, 72 h
Procedure, shortened: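 Normal human liver LO2 cells were grown at 37 °C, 5% CO₂ with 10% FBS and seeded at 2−5 × 10³ per well for 24 h. Compound was added at 5 μM for 72 h, followed by MTT for 1−4 h and absorbance read at 450 nm. Inhibition rate was taken from OD.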

[25] = target: T1, ALK tyrosine kinase receptor; assay: Inhibition of ALK in human NCI-H3122 cells assessed as downregulation of AKT expression levels at 10 to 500 nM incubated for 24 hrs by western blot analysis; format: cell-based; settings: dose 10-500 nM; procedure, shortened: as §3
[26] = Clearance in Sprague-Dawley rat at 1 mg/kg, iv measured upto 24 hrs by LC-MS/MS analysis; format: ADME, organism-based; settings: in vivo; procedure, shortened: as §2
[27] = Volume of distribution at steady state in Sprague-Dawley rat at 1 mg/kg, iv measured upto 24 hrs by LC-MS/MS analysis; format: ADME, organism-based; settings: in vivo, read-out: Vdss; procedure, shortened: as §2

ALK tyrosine kinase receptor (Homo sapiens), Q9UM73 [L1196M], sequence (Q9UM73 whole entry L1196M, looked up): as the sequence (Q9UM73 whole entry, the tested form may be a part) above, with L1196M counted along it
Fibroblast growth factor receptor 2, sequence (P21802 whole entry): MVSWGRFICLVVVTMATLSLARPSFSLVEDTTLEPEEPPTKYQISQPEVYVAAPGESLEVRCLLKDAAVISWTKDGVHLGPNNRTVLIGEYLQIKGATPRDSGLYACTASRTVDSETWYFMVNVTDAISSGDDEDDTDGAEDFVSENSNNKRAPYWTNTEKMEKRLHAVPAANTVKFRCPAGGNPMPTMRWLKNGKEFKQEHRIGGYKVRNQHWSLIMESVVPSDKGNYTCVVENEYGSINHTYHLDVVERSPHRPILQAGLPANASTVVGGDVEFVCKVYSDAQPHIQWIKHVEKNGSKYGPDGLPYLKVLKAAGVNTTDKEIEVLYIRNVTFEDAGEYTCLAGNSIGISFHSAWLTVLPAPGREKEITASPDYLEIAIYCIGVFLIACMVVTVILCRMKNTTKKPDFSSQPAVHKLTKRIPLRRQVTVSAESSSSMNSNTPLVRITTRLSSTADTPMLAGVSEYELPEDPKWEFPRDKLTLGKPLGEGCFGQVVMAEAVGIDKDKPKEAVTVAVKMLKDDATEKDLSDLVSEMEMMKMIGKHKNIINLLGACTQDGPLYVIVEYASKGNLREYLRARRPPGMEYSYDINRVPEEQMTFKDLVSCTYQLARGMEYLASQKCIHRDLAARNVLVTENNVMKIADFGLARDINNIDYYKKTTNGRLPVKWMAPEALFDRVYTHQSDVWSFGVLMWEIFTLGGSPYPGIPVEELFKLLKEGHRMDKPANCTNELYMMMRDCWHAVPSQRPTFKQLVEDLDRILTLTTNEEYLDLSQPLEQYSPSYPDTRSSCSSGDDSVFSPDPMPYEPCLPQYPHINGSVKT

Compound: C=CC(=O)NCCCCNC(=O)CCN1CCC(c2cc(OC(C)C)c(Nc3ncc(Cl)c(Nc4ccccc4S(=O)(=O)C(C)C)n3)cc2C)CC1
inhibition [4]: Active | inhibition [20]: Active

Compound: C=CC(=O)NCCCCCCCCNC(=O)CCN1CCC(c2cc(OC(C)C)c(Nc3ncc(Cl)c(Nc4ccccc4S(=O)(=O)C(C)C)n3)cc2C)CC1
inhibition [4]: Active | inhibition [20]: Active | pIC50 [23]: 6.14 | Activity [24]: Non-Toxic

Compound: C=CC(=O)NCCCCCCNC(=O)CCN1CCC(c2cc(OC(C)C)c(Nc3ncc(Cl)c(Nc4ccccc4S(=O)(=O)C(C)C)n3)cc2C)CC1
inhibition [4]: Active | inhibition [20]: Active | pIC50 [23]: 6.12 | Activity [24]: Non-Toxic

Compound: Cc1cc(Nc2ncc(Cl)c(Nc3ccccc3S(=O)(=O)C(C)C)n2)c(OC(C)C)cc1C1CCNCC1 [CERITINIB]
inhibition in vivo at 20 mg/kg/day [2]: 34% | inhibition [15]: Active | pIC50 [23]: 5.96

More lines, main results first:

pIC50 [1]: 7.88
Compound: CCC(=O)NCCOCCNC(=O)CCN1CCC(c2cc(OC(C)C)c(Nc3ncc(Cl)c(Nc4ccccc4S(=O)(=O)C(C)C)n3)cc2C)CC1

inhibition [4]: Active | Cmax [5]: 157 ng/mL | pIC50 [6]: 8.85 | AUC(0-inf) [7]: 859 ng·h/mL | inhibition [8]: Active | pIC50 [10]: < 6.00 | half-life [11]: 2.89 h | pIC50 [13]: 6.06 | Tmax [14]: 2.67 h | inhibition [15]: Active | pIC50 [1]: 9.30 | inhibition [17]: Active | inhibition [18]: Active | bioavailability [19]: 12.1% | inhibition [20]: Active | Activity [21]: 891 Da | inhibition [22]: Active | pIC50 [23]: 6.82 | inhibition [25]: Active | clearance [26]: 17 mL/min/kg | Vd [27]: 2.81 L/kg
Compound: C=CC(=O)NCCOCCNC(=O)CCN1CCC(c2cc(OC(C)C)c(Nc3ncc(Cl)c(Nc4ccccc4S(=O)(=O)C(C)C)n3)cc2C)CC1
inhibition in vivo at 20 mg/kg/day [2]: 49.7% | Activity [3]: Non-Toxic | inhibition in vivo at 10 mg/kg/day [9]: 39.7% | TGI [12]: Dose-dependent effect | inhibition in vivo at 50 mg/kg/day [16]: 62% | Activity [24]: Non-Toxic

inhibition [4]: Active | inhibition [20]: Active
Compound: C=CC(=O)NCCOCCOCCNC(=O)CCN1CCC(c2cc(OC(C)C)c(Nc3ncc(Cl)c(Nc4ccccc4S(=O)(=O)C(C)C)n3)cc2C)CC1

inhibition [4]: Active | inhibition [20]: Active | pIC50 [23]: 6.21
Compound: C=CC(=O)NCCOCCOCCOCCNC(=O)CCN1CCC(c2cc(OC(C)C)c(Nc3ncc(Cl)c(Nc4ccccc4S(=O)(=O)C(C)C)n3)cc2C)CC1
Activity [24]: Non-Toxic

inhibition [4]: Active | inhibition [20]: Active | pIC50 [23]: 5.94
Compound: C=CC(=O)NCCCNC(=O)CCN1CCC(c2cc(OC(C)C)c(Nc3ncc(Cl)c(Nc4ccccc4S(=O)(=O)C(C)C)n3)cc2C)CC1
Activity [24]: Non-Toxic
